Results taken from ChEMBL document CHEMBL1144120, “In vitro evaluation of antifungal properties of phenylpropanoids and related compounds acting against dermatophytes” (1999).
Values after ≈ are worked out from the molar mass of the structure shown. Active and inactive are the calls of the source. The calls are words filed in the database; no cut-off is given here.

Key:
[1] = test system: Nannizzia gypsea; assay: Antifungal activity against Microsporum gypseum C 115 by agar dilution method; type: functional
Method in brief: (§1)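 Dermatophytes were tested by agar dilution on Sabouraud chloramphenicol agar in 96-well plates. DMSO stock solutions were serially two-fold diluted into the medium to give final concentrations of 0.10–50 µg/mL, with DMSO not exceeding 2%. Each well received 5 µL of spore suspension.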

[2] = test system: Trichophyton mentagrophytes; assay: Antifungal activity against Trichophyton mentagrophytes ATCC by agar dilution method; type: functional; method in brief: as §1
[3] = test system: Trichophyton rubrum; assay: Antifungal activity against Trichophyton rubrum C 113 by agar dilution method; type: functional; method in brief: as §1
[4] = test system: Epidermophyton floccosum; assay: Antifungal activity against Epidermophyton floccosum C 114 by agar dilution method; type: functional; method in brief: as §1
[5] = test system: Candida albicans; assay: Antifungal activity against Candida albicans ATCC 10231 by agar dilution method; type: functional, organism-based
Method in brief: (§2)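 Sabouraud chloramphenicol agar dilution in 96-well plates. Strains were grown on Sabouraud chloramphenicol agar slants for 48 h at 30 °C and suspended in sterile distilled water, adjusted to 10^6 viable cells/mL. DMSO stocks were serially two-fold diluted into the agar to give 0.10–50 µg/mL, with DMSO ≤2% final. 5 µL inoculum per well; incubated 24, 48 or 72 h at 30 °C per control growth; MIC recorded.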

[6] = test system: Saccharomyces cerevisiae; assay: Antifungal activity against Saccharomyces cerevisiae ATCC 9763 by agar dilution method; type: functional, organism-based; method in brief: as §2
[7] = test system: Cryptococcus neoformans; assay: Antifungal activity against Cryptococcus neoformans ATCC 32264 by agar dilution method; type: functional, organism-based; method in brief: as §2
[8] = test system: Aspergillus flavus; assay: Antifungal activity against Aspergillus flavus ATCC 9170 by agar dilution method; type: functional, organism-based; method in brief: as §2
[9] = test system: Aspergillus fumigatus; assay: Antifungal activity against Aspergillus fumigatus ATCC 26934 by agar dilution method; type: functional, organism-based; method in brief: as §2
[10] = test system: Aspergillus niger; assay: Antifungal activity against Aspergillus niger ATCC 9029 by agar dilution method; type: functional, organism-based; method in brief: as §2
[11] = test system: Microsporum canis; assay: Antifungal activity against Microsporum canis C 112 by agar dilution method; type: functional; method in brief: as §1
[12] = test system: Trichophyton mentagrophytes; assay: Antifungal activity against Trichophyton mentagrophytes ATCC 9972 up to 50 ug/mL by agar dilution method; type: functional, organism-based; method in brief: as §1
[13] = test system: Trichophyton rubrum; assay: Antifungal activity against Trichophyton rubrum C 113 up to 50 ug/mL by agar dilution method; type: functional, organism-based; method in brief: as §1
[14] = test system: Nannizzia gypsea; assay: Antifungal activity against Microsporum gypseum C 115 up to 50 ug/mL by agar dilution method; type: functional, organism-based; method in brief: as §1

Question: Which results are given for `c1ccc2c(c1)ccc1ccccc12` [PHENANTHRENE]?
Answer: MIC [1]: > 50 µg/mL; MIC [2]: > 50 µg/mL; MIC [3]: > 50 µg/mL; MIC [4]: > 50 µg/mL; Activity [5]: inactive; Activity [6]: inactive; Activity [7]: inactive; Activity [8]: inactive; Activity [9]: inactive; Activity [10]: inactive; MIC [11]: > 50 µg/mL

Question: With `COc1ccc(C(=O)C(C)Br)cc1OC` (stereo not drawn) as the compound, how does the Activity [12] read?
Answer: inactive

Question: And the Activity [13]?
Answer: inactive

Question: What about the MIC [1] of the same compound?
Answer: 40 µg/mL (≈ 146 µM)

Question: And the MIC [2]?
Answer: 25 µg/mL (≈ 91.5 µM)

Question: What about the MIC [3] of the same compound?
Answer: > 50 µg/mL

Question: What about the MIC [4] of the same compound?
Answer: 3 µg/mL (≈ 11 µM)

Question: What about the Activity [5] of the same compound?
Answer: inactive

Question: And the Activity [6]?
Answer: inactive

Question: What about the Activity [7] of the same compound?
Answer: inactive

Question: And the Activity [8]?
Answer: inactive

Question: And the Activity [9]?
Answer: inactive

Question: What about the Activity [10] of the same compound?
Answer: inactive

Question: What about the MIC [11] of the same compound?
Answer: 12.5 µg/mL (≈ 45.8 µM)

Question: Which results are given for `CCC(=O)c1cc2ccccc2c2ccccc12`?
Answer: MIC [1]: 6.25 µg/mL (≈ 26.7 µM); MIC [2]: 3 µg/mL (≈ 12.8 µM); MIC [3]: 6.25 µg/mL (≈ 26.7 µM); MIC [4]: 20 µg/mL (≈ 85.4 µM); Activity [5]: inactive; Activity [6]: inactive; Activity [7]: inactive; Activity [8]: inactive; Activity [9]: inactive; Activity [10]: inactive; MIC [11]: 3 µg/mL (≈ 12.8 µM)

Question: What does the source list for `CC(C)C(=O)c1cc2ccccc2c2ccccc12`?
Answer: MIC [1]: 20 µg/mL (≈ 80.5 µM); MIC [2]: 6.25 µg/mL (≈ 25.2 µM); MIC [3]: 20 µg/mL (≈ 80.5 µM); MIC [4]: 20 µg/mL (≈ 80.5 µM); Activity [5]: inactive; Activity [6]: inactive; Activity [7]: inactive; Activity [8]: inactive; Activity [9]: inactive; Activity [10]: inactive; MIC [11]: 20 µg/mL (≈ 80.5 µM)

Question: How did the Activity [13] turn out when `CC(C)C(O)c1ccc2ccccc2c1` (stereo not drawn) was run?
Answer: inactive

Question: What about the MIC [1] of the same compound?
Answer: 25 µg/mL (≈ 125 µM)

Question: And the MIC [2]?
Answer: 12.5 µg/mL (≈ 62.4 µM)

Question: What about the MIC [3] of the same compound?
Answer: 12.5 µg/mL (≈ 62.4 µM)

Question: And the MIC [4]?
Answer: 25 µg/mL (≈ 125 µM)

Question: What about the Activity [5] of the same compound?
Answer: inactive

Question: What about the Activity [6] of the same compound?
Answer: inactive

Question: What about the Activity [7] of the same compound?
Answer: inactive

Question: And the Activity [8]?
Answer: inactive

Question: What about the Activity [9] of the same compound?
Answer: inactive

Question: And the Activity [10]?
Answer: inactive

Question: What about the MIC [11] of the same compound?
Answer: 25 µg/mL (≈ 125 µM)

Question: Which results are given for `COc1cc(C(=O)C(C)Br)cc(OC)c1OC` (stereo not drawn)?
Answer: Activity [12]: inactive; Activity [13]: inactive; MIC [1]: 50 µg/mL (≈ 165 µM); MIC [2]: 12.5 µg/mL (≈ 41.2 µM); MIC [3]: > 50 µg/mL; MIC [4]: 8 µg/mL (≈ 26.4 µM); Activity [5]: inactive; Activity [6]: inactive; Activity [7]: inactive; Activity [8]: inactive; Activity [9]: inactive; Activity [10]: inactive; MIC [11]: 15 µg/mL (≈ 49.5 µM); Activity [14]: inactive

Question: For `c1ccc2ccccc2c1` [NAPHTHALENE], which MIC [1] is on record?
Answer: > 50 µg/mL

Question: And the MIC [2]?
Answer: > 50 µg/mL

Question: And the MIC [3]?
Answer: > 50 µg/mL

Question: And the MIC [4]?
Answer: > 50 µg/mL

Question: And the Activity [5]?
Answer: inactive

Question: What about the Activity [6] of the same compound?
Answer: inactive

Question: What about the Activity [7] of the same compound?
Answer: inactive

Question: What about the Activity [8] of the same compound?
Answer: inactive

Question: What about the Activity [9] of the same compound?
Answer: inactive

Question: What about the Activity [10] of the same compound?
Answer: inactive

Question: What about the MIC [11] of the same compound?
Answer: > 50 µg/mL

Question: With `C[C@@H]1[C@H](O)[C@@H](C)/C=C/C=C/C=C/C=C/C=C/C=C/C=C/[C@H](O[C@@H]2O[C@H](C)[C@@H](O)[C@H](N)[C@@H]2O)C[C@@H]2O[C@](O)(C[C@@H](O)C[C@@H](O)[C@H](O)CC[C@@H](O)C[C@@H](O)CC(=O)O[C@H]1C)C[C@H](O)[C@H]2C(=O)O` [AMPHOTERICIN B] as the compound, how does the MIC [1] read?
Answer: 6.25 µg/mL (≈ 6.76 µM)

Question: And the MIC [2]?
Answer: 6.25 µg/mL (≈ 6.76 µM)

Question: And the MIC [3]?
Answer: 25 µg/mL (≈ 27.1 µM)

Question: And the MIC [4]?
Answer: 0.3 µg/mL (≈ 0.325 µM)

Question: What about the Activity [5] of the same compound?
Answer: inactive

Question: And the Activity [6]?
Answer: inactive

Question: What about the Activity [7] of the same compound?
Answer: inactive

Question: What about the Activity [8] of the same compound?
Answer: inactive

Question: And the Activity [9]?
Answer: inactive

Question: And the Activity [10]?
Answer: inactive

Question: What about the MIC [11] of the same compound?
Answer: > 50 µg/mL

Question: How did the Activity [12] turn out when `COc1ccc(C(=O)C(C)Cl)cc1OC` (stereo not drawn) was run?
Answer: inactive

Question: And the MIC [1]?
Answer: 12.5 µg/mL (≈ 54.7 µM)

Question: And the MIC [2]?
Answer: 12.5 µg/mL (≈ 54.7 µM)

Question: What about the MIC [3] of the same compound?
Answer: 10 µg/mL (≈ 43.7 µM)

Question: What about the MIC [4] of the same compound?
Answer: 0.15 µg/mL (≈ 0.656 µM)

Question: What about the Activity [5] of the same compound?
Answer: inactive

Question: And the Activity [6]?
Answer: inactive

Question: And the Activity [7]?
Answer: inactive

Question: And the Activity [8]?
Answer: inactive

Question: What about the Activity [9] of the same compound?
Answer: inactive

Question: What about the Activity [10] of the same compound?
Answer: inactive

Question: And the MIC [11]?
Answer: 3.12 µg/mL (≈ 13.6 µM)

Question: What does the source list for `CC(Br)C(=O)c1ccc2c(c1)OCO2` (stereo not drawn)?
Answer: Activity [12]: inactive; MIC [1]: 25 µg/mL (≈ 97.2 µM); MIC [2]: 20 µg/mL (≈ 77.8 µM); MIC [3]: 12.5 µg/mL (≈ 48.6 µM); MIC [4]: 6.25 µg/mL (≈ 24.3 µM); Activity [5]: inactive; Activity [6]: inactive; Activity [7]: inactive; Activity [8]: inactive; Activity [9]: inactive; Activity [10]: inactive; MIC [11]: 3.12 µg/mL (≈ 12.1 µM)
